Assay [1] can be described thus: Inhibition of human amyloid beta 42 aggregation assessed as decreasing in fluorescence intensity for 3 hrs by ThT fluorescence assay. Summed up: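 Aβ42 monomer (20 µM final) plus ThT (20 µM final, diluted in PBS pH 7.4) and serial 10-fold compound dilutions (1 to 0.00001 µM), 37 °C for 3 h with 15 s shaking every 5 min. Fluorescence read at ex 430/em 480 nm and corrected against a PBS+ThT blank. IC50 taken from intensity at half Vmax versus concentration; mean ± s.d. of triplicates.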

Assay [2] can be described thus: Neurotoxicity in mouse N2a cells assessed as cell viability for 24 hrs by MTT assay. Type of assay: cell-based. Summed up: (§1)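 N2A or U87 MG cells (8x10^3/well, DMEM + 10% FBS, grown overnight at 37 °C, 5% CO2) treated 24 h with compound at 1, 5, 10, 25, 50, 100 and 200 µM. MTT 0.5 mg/mL for 3 h, DMSO added, absorbance read at 550 nm. IC50 from semi-log dose-response plots; mean ± s.d. of three independent experiments in triplicate.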
For orientation: Formazan colour is commonly taken as a measure of viable cells.

The nature of assay [3]: Neurotoxicity in human U87 MG cells assessed as cell viability for 24 hrs by MTT assay. The following applies: U-87 MG. Type of assay: cell-based, U-87MG ATCC. Summed up:
as §1

The next assay relates to N2a. Briefly: Neuroprotective effect against amyloid beta-induced cytotoxicity in mouse N2a cells assessed as cell viability measured after 3 hrs by MTT assay (reference value: 55%). Type of assay: functional.
For assay [4], the target named is Amyloid-beta precursor protein (Homo sapiens) (UniProt P05067). Nature of the assay: Inhibition of amyloid beta (unknown origin) aggregation assessed as increase in generation of amyloid beta oligomers at 10 uM incubated for 30 mins by negative staining TEM imaging analysis. In outline:
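Aβ monomer stock (500 µM in 2 mM NaOH, centrifuged supernatant) diluted to 5 µM, incubated alone or with compound in PBS pH 7.4 at 37 °C for 30 min. Sample applied to plasma-hydrophilised carbon grid for 1 min at RT, washed with water, stained 1 min with 1% Nano-W, imaged by TEM at 200 kV.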

SMILES strings stand for the structures. Active and inactive are the calls of the source. No cut-off for these calls is given here. Some results are limits rather than exact numbers.

Amyloid-beta precursor protein (Homo sapiens), sequence (P05067 whole entry): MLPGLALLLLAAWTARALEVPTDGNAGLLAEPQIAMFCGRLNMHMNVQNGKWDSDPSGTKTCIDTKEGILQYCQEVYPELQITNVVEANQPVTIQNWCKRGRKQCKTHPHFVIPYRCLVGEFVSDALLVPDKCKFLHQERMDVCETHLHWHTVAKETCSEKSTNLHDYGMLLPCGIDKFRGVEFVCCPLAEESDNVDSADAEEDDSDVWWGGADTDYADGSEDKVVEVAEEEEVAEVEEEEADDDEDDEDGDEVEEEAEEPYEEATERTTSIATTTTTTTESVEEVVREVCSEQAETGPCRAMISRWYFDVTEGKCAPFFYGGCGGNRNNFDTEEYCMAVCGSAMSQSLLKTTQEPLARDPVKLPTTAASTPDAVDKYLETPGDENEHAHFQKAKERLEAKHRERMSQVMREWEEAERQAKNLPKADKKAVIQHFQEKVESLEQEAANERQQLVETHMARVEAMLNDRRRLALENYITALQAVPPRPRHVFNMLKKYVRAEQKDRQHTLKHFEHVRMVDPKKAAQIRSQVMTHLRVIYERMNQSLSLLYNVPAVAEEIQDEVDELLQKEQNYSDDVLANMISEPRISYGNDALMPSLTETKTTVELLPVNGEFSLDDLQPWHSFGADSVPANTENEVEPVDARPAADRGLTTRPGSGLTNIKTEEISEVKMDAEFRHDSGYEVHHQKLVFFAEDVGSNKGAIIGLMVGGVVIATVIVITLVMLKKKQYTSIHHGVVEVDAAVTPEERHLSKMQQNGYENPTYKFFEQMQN

As to `COC(=O)COc1ccc(/C=C/C(=O)CC(=O)/C=C/c2ccc(O)c(C(F)(F)F)c2)cc1OC`, in assay [1], the IC50 came to 22 nM.

As to `COc1cc(/C=C/C(=O)CC(=O)/C=C/c2ccc(OCC(=O)OC(C)(C)C)c(C(F)(F)F)c2)ccc1O`, the IC50 in assay [1] is 55 nM; in assay [2] it was over 100000 nM; in assay [3] it was over 100000 nM. The Activity in the assay with N2a was over 90%.

As to `COC(=O)COc1ccc(/C=C/C(=O)CC(=O)/C=C/c2ccc(O)c(C(F)(F)F)c2)cc1C(F)(F)F`, the IC50 in assay [1] came to 109 nM.

As for `COC(=O)COc1ccc(/C=C/C(=O)CC(=O)/C=C/c2ccc(O)c(OC)c2)cc1OC`, the IC50 in assay [1] amounted to 29 nM.

On to `COC(=O)COc1ccc(/C=C/C(=O)CC(=O)/C=C/c2ccc(O)c(OC)c2)cc1C(F)(F)F`, for which the IC50 in assay [1] turned out to be 7 nM; in assay [2], 38700 nM; in assay [3], 90000 nM. For the same compound, the inhibition entry in assay [4] is “Active”. The Activity with N2a was 70%.

For `COc1cc(/C=C/C(=O)CC(=O)/C=C/c2cccc(C(F)(F)F)c2)ccc1O`, the IC50 in assay [1] stood at 13 nM; in assay [2], 65700 nM; in assay [3] it was 88700 nM.

With `COc1cc(/C=C/C(=O)CC(=O)/C=C/c2ccc(O)c(C(F)(F)F)c2)ccc1O`, the IC50 in assay [1] turned out to be 52 nM.

As to `COC(=O)COc1ccc(/C=C/C(=O)CC(=O)/C=C/c2ccc(OCC(=O)OC)c(C(F)(F)F)c2)cc1OC`, the IC50 in assay [1] was 55 nM.

As to `COc1cc(/C=C/C(=O)CC(=O)/C=C/c2ccc(OCC(=O)O)c(C(F)(F)F)c2)ccc1O`, the IC50 in assay [1] came out at 698 nM.

`COC(=O)COc1ccc(/C=C/C(=O)CC(=O)/C=C/c2cccc(C(F)(F)F)c2)cc1OC`: the IC50 in assay [1] stood at 46 nM.

Consider `O=C(/C=C/c1cccc(C(F)(F)F)c1)CC(=O)/C=C/c1ccc(O)c(C(F)(F)F)c1`, for which the IC50 in assay [1] turned out to be 18 nM.

As for `Nc1c2c(nc3ccccc13)CCCC2` [TACRINE], in assay [1], the IC50 is 22 nM.

With `COc1cc(/C=C/C(=O)CC(=O)/C=C/c2ccc(O)c(OC)c2)ccc1O` [CURCUMIN], the IC50 in assay [1] is 693 nM; in assay [2], 22600 nM; in assay [3], 18400 nM.

A word on the IC50: it is the concentration that gives 50% inhibition.
